According to ChEMBL document CHEMBL4602675, “The Marine Natural Product Manzamine A Inhibits Cervical Cancer by Targeting the SIX1 Protein” (J Nat Prod, 2020):
Active and inactive are the calls of the source. The rule behind the calls is not given here.

Assays:
C-33-A = experiment: Antiproliferative activity against human C33A cells assessed as reduction in cell viability at 2 to 4 uM incubated up to 72 hrs by CellTiter-Glo assay; format: functional, cell-based
HeLa = experiment: Antiproliferative activity against human HeLa cells assessed as reduction in cell viability at 2 to 4 uM incubated up to 72 hrs by CellTiter-Glo assay; format: functional, cell-based
SiHa = experiment: Antiproliferative activity against human SiHa cells assessed as reduction in cell viability at 2 to 4 uM incubated up to 72 hrs by CellTiter-Glo assay; format: functional, cell-based
Ca-Ski = experiment: Antiproliferative activity against human CaSki cells assessed as reduction in cell viability at 2 to 4 uM incubated up to 72 hrs by CellTiter-Glo assay; format: functional, cell-based
Keratinocyte = experiment: Cytotoxicity against human Keratinocytes assessed as reduction in cell viability at 4 uM incubated up to 72 hrs by trypan blue staining based cell counting assay
[1] = biological target: T1, Homeobox protein SIX1 (Homo sapiens) (UniProt Q15475); experiment: Inhibition of SIX1 in human C33A cells at 40 uM after 48 hrs by Western blot analysis; format: cell-based; settings: C-33-A
T1 sequence (whole entry): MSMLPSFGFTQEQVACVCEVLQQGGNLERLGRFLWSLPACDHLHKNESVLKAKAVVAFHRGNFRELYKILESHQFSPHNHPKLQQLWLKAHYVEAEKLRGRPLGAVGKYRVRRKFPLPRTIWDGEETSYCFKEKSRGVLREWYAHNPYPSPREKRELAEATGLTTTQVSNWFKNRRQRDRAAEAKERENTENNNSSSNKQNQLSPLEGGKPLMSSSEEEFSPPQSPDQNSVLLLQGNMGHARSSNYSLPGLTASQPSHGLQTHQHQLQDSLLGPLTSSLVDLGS
How it was run: (§1)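 Cells seeded at 1 × 10^6 per 100 mm dish and treated next day at 10, 20 or 40 μM for 48 h. Harvested by trypsinization, PBS-washed, and lysed in RIPA buffer with protease inhibitors. Equal protein by colorimetric assay went to SDS-PAGE and PVDF. Primary antibody 1:500, blocked and diluted in 5% nonfat milk/TBST (SIX1) or 3% BSA (CK2α). HRP secondary 1:2000; chemiluminescent detection.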

[2] = biological target: T1, Homeobox protein SIX1 (Homo sapiens); experiment: Inhibition of SIX1 in human SiHa cells at 40 uM after 48 hrs by Western blot analysis; format: cell-based; how it was run: as §1
[3] = biological target: T1, Homeobox protein SIX1 (Homo sapiens); experiment: Inhibition of SIX1 in human HeLa cells at 40 uM after 48 hrs by Western blot analysis; format: cell-based; how it was run: as §1
[4] = biological target: T1, Homeobox protein SIX1 (Homo sapiens); experiment: Inhibition of SIX1 in human CaSki cells at 40 uM after 48 hrs by Western blot analysis; format: cell-based; settings: Ca-Ski; how it was run: as §1
[5] = biological target: Casein kinase II subunit alpha (Homo sapiens) (UniProt P68400); settings: C-33-A, 40 uM
Casein kinase II subunit alpha (Homo sapiens), sequence (P68400 whole entry, looked up): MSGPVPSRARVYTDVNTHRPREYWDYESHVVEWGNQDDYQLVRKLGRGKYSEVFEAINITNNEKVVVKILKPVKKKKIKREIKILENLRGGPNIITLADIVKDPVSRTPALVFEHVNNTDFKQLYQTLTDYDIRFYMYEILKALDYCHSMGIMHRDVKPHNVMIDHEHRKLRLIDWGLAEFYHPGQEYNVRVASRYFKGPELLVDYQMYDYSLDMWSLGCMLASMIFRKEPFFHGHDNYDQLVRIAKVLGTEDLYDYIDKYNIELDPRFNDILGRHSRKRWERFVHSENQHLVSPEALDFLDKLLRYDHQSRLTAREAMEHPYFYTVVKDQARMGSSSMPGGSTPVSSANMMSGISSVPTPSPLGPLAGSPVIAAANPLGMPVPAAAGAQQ

[6] = biological target: Casein kinase II subunit alpha (Homo sapiens) (UniProt P68400); settings: HeLa, 40 uM
[7] = biological target: Casein kinase II subunit alpha (Homo sapiens) (UniProt P68400); settings: SiHa, 40 uM
[8] = biological target: Casein kinase II subunit alpha (Homo sapiens) (UniProt P68400); settings: Ca-Ski, 40 uM
[9] = Toxicity in po dosed mouse; format: organism-based; settings: in vivo

Compound	Activity (C-33-A)	Activity (HeLa)	Activity (SiHa)	Activity (Ca-Ski)	also measured
Oc1cccc2c1[nH]c1c(C3=C[C@@]4(O)CC/C=C\CCCCN5CC[C@@H]3[C@]3(C[C@@H]6/C=C\CCCCN6[C@H]34)C5)nccc12	Active	Active	Active	Active	Activity (Keratinocyte): Toxic
O=C1CCCN2[C@@H](CC1)C[C@]13CN4CCCC/C=C\CC[C@](O)(C=C(c5nccc6c5[nH]c5c(O)cccc56)[C@@H]1CC4)[C@H]23	inactive	inactive	inactive	inactive	
O=CC1=C[C@@]2(O)CC/C=C\CCCCN3CC[C@@H]1[C@]1(C[C@@H]4/C=C\CCCCN4[C@H]12)C3	inactive	inactive	inactive	inactive	
O=c1cc(-c2ccc(O)cc2)oc2cc(O)cc(O)c12					inhibition [1]: Active; inhibition [2]: Active; inhibition [3]: Active; inhibition [4]: Active; inhibition [5]: Active; inhibition [6]: Active; inhibition [7]: Active; inhibition [8]: Active
O[C@]12C=C([C@H]3NCCc4c3[nH]c3ccccc43)[C@@H]3CCN(CCCC/C=C\CC1)C[C@@]31C[C@@H]3/C=C\CCCCN3[C@H]12	inactive	inactive	inactive	inactive	
CC(=O)Nc1ccc(O)cc1 [ACETAMINOPHEN]					LD50 [9]: 338 mg/kg
